# According to ChEMBL document CHEMBL1949532, “Novel dendrimeric lipopeptides with antifungal activity” (Bioorg Med Chem Lett, 2012):
# pEC50, pIC50: −log10 of the molar value. Active and inactive are the calls of the source. No cut-off for these calls is given here. Starred links: 1 amine or outer side, 2 acyl side, 3 side chain; linkers in the order of their positions; H or OH if unused. Positions of bridges follow the written chain, without caps; N, C: chain ends. Non-standard residues stand in square brackets, D forms with d. Residues, ends and D or L forms follow the SMILES beside them. Groups on a side chain read outwards from the residue. *: point of attachment. Orn(4R-OH,5R-OH) = O=C([C@H](C[C@@H](O)[C@@H](O)N[*:3])N[*:1])[*:2]; hTyr(3S-OH,4S-OH) = N[C@H](C(=O)O)[C@H](O)[C@@H](O)c1ccc(O)cc1; Pro(3S-OH,4S-Me) = C[C@H]1CN[C@H](C(=O)O)[C@H]1O; εLys = N[C@@H](CCCCN[*:1])C(=O)[*:2]; Palmitoyl = CCCCCCCCCCCCCCCC(=O)*; Hyp = O=C(O)[C@@H]1C[C@@H](O)CN1; ClZ = O=C(OCc1ccccc1Cl)*; Cbz = O=C(OCc1ccccc1)*
# Tests used:
# Candida parapsilosis = assay: Antifungal activity against Candida parapsilosis ATCC 22019 after 24 to 48 hrs by serial broth microdilution susceptibility test; assay type: functional; settings: Lodderomyces parapsilosis
# Method in brief: (§1)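 MIC determined by serial microdilution in microplates. Candida inocula were prepared in L-glutamine-deficient RPMI-1640 medium.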
# [1] = system: Klebsiella pneumoniae subsp. pneumoniae; assay: Antibacterial activity against Klebsiella pneumoniae subsp. pneumoniae ATCC 13882 after 18 to 24 hrs by serial broth microdilution susceptibility test; assay type: functional; method in brief: as §1
# Pseudomonas aeruginosa = assay: Antibacterial activity against Pseudomonas aeruginosa ATCC 27853 after 18 to 24 hrs by serial broth microdilution susceptibility test; assay type: functional; method in brief: as §1
# [2] = Toxicity in human erythrocytes suspended in L-glutamine deficient RPMI-1640 assessed as hemolysis after 30 mins by spectrophotometry relative to human erythrocytes suspended in PBS buffer; assay type: cell-based; settings: erythrocyte, 0.5 h
# Method in brief: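 Hemolysis was measured for human erythrocytes resuspended in L-glutamine-deficient RPMI-1640 (the Candida MIC medium) and compared with erythrocytes suspended in PBS.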
# Staphylococcus aureus [3] = assay: Antibacterial activity against Staphylococcus aureus ATCC 43300 after 18 to 24 hrs by serial broth microdilution susceptibility test; assay type: functional; method in brief: as §1
# [4] = system: Bordetella bronchiseptica; assay: Antibacterial activity against Bordetella bronchiseptica ATCC 4617 after 18 to 24 hrs by serial broth microdilution susceptibility test; assay type: functional; method in brief: as §1
# Candida albicans [5] = assay: Antifungal activity against Candida albicans ATCC 10231 assessed as leakage of intracellular contents at 4 uM after 2 hrs by scanning electron microscopy; assay type: functional, organism-based
# Pichia kudriavzevii = assay: Antifungal activity against Candida krusei ATCC 6258 after 24 to 48 hrs by serial broth microdilution susceptibility test; assay type: functional; method in brief: as §1
# [6] = Toxicity in human erythrocytes assessed as hemolysis at above MIC after 30 mins by spectrophotometry; assay type: cell-based; settings: erythrocyte, 0.5 h
# Method in brief: (§2)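 Human erythrocytes suspended in PBS were exposed to lipopeptides at 0.001–0.4 mmol/l and hemolysis was measured.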
# [7] = (§3) Inhibition of beta (1,3) glucan synthase in Candida albicans cell membrane using UDP-Glc as substrate assessed as aniline blue-glucan complex formation by microtiter-based fluorescence method
# Method in brief: (§4)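 β(1,3)-glucan synthase in the membrane fraction of C. albicans was assayed by a microtiter-based fluorescence method across a concentration range. Values are means of three independent experiments (SD); IC50 was determined.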
# Candida albicans [8] = assay: Antifungal activity against Candida albicans ATCC 10231 assessed as massive destruction of cell surface at 64 uM after 2 hrs by scanning electron microscopy; assay type: functional, organism-based
# Escherichia coli [9] = assay: Antibacterial activity against Escherichia coli ATCC BAA-198 after 18 to 24 hrs by serial broth microdilution susceptibility test; assay type: functional; method in brief: as §1
# Staphylococcus aureus [10] = assay: Antibacterial activity against Staphylococcus aureus ATCC 25923 after 18 to 24 hrs by serial broth microdilution susceptibility test; assay type: functional; method in brief: as §1
# Candida albicans [11] = assay: Antifungal activity against Candida albicans ATCC 90028 after 24 to 48 hrs by serial broth microdilution susceptibility test; assay type: functional; method in brief: as §1
# Escherichia coli [12] = assay: Antibacterial activity against Escherichia coli ATCC 25922 after 18 to 24 hrs by serial broth microdilution susceptibility test; assay type: functional; method in brief: as §1
# Candida albicans [13] = assay: Antifungal activity against Candida albicans ATCC 10231 assessed as alteration in cell envelope at 4 uM after 2 hrs by scanning electron microscopy; assay type: functional, organism-based
# Acinetobacter baumannii = assay: Antibacterial activity against Acinetobacter baumannii ATCC 19606 after 18 to 24 hrs by serial broth microdilution susceptibility test; assay type: functional; settings: ATCC 19606 = CIP 70.34 = JCM 6841; method in brief: as §1
# [14] = Toxicity in human erythrocytes assessed as hemolysis at 100 uM after 30 mins by spectrophotometry; assay type: cell-based, Erythrocyte; settings: read-out: Activity; method in brief: as §2
# [15] = Toxicity in human erythrocytes assessed as hemolysis at 50 uM after 30 mins by spectrophotometry; assay type: cell-based, Erythrocyte; settings: read-out: Activity; method in brief: as §2
# Candida albicans [16] = assay: Antifungal activity against Candida albicans ATCC 10231 assessed as morphological changes at < 7 uM after 6 hrs by calcofluor white and aniline blue staining-based fluorescence microscopy; assay type: functional, organism-based
# Method in brief: (§5)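 C. albicans ATCC 10231 yeast cells were incubated with compound for 6 h, at up to 2×MIC. Chitin was stained with Calcofluor White and glucan with Aniline Blue, then cells were examined by fluorescence microscopy against untreated controls.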
# Candida albicans [17] = assay: Antifungal activity against Candida albicans ATCC 10231 assessed as increase in intracellular potassium release after 30 mins; assay type: functional, organism-based
# Method in brief: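 Efflux of K+ from C. albicans cells was monitored continuously with a potassium-selective electrode. Release was expressed relative to a positive control, and EK50 was taken as the concentration releasing 50% of intracellular potassium.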
# Candida albicans [18] = assay: Antifungal activity against Candida albicans ATCC 10231 assessed as loss of integrity at 10 uM after 2 hrs by scanning electron microscopy; assay type: functional, organism-based
# Candida albicans [19] = assay: as §3; method in brief: as §4
# Candida albicans [20] = assay: Antifungal activity against Candida albicans ATCC 10231 assessed as pseudohyphae formation at 14 uM after 6 hrs by calcofluor white and aniline blue staining-based fluorescence microscopy; assay type: functional, organism-based; method in brief: as §5
SMILES,MIC (Candida parapsilosis) [µM],MIC [1] [µM],MIC (Pseudomonas aeruginosa) [µM],MIC (Staphylococcus aureus [3]) [µM],MIC [4] [µM],MIC (Pichia kudriavzevii) [µM],MIC (Escherichia coli [9]) [µM],MIC (Staphylococcus aureus [10]) [µM],MIC (Candida albicans [11]) [µM],MIC (Escherichia coli [12]) [µM],MIC (Acinetobacter baumannii) [µM],pIC50 [7],"hemolysis at 0.5 h, 100 µM [14] [%]",also measured
CCCCCCCCCCCCNC(=O)[C@H](Cc1ccccc1)NC(=O)[C@H](CCCCNC(=O)[C@H](CCCCN)NC(=O)OCc1ccccc1Cl)NC(=O)[C@H](CCCCN)NC(=O)OCc1ccccc1Cl,8,> 256,64,16,8,8,32,32,8,32,> 256,4.30,13,"hemolysis at 0.5 h, 50 µM [15]: 10%"
O=C/C=C/c1ccccc1 [CINNAMALDEHYDE],–,–,–,–,–,–,–,–,–,–,–,2.94,–,–
"CCCCCCCCCCCCCCCC(=O)N[C@H]1C[C@@H](O)[C@@H](O)NC(=O)[C@@H]2[C@@H](O)[C@@H](C)CN2C(=O)[C@H]([C@@H](C)O)NC(=O)[C@H]([C@H](O)[C@@H](O)c2ccc(O)cc2)NC(=O)[C@@H]2C[C@@H](O)CN2C(=O)[C@H]([C@@H](C)O)NC1=O [ACULEACIN A] (Palmitoyl-[Orn(4R-OH,5R-OH)]T[Hyp][hTyr(3S-OH,4S-OH)]T[Pro(3S-OH,4S-Me)]; lactam 1-C)",–,–,–,–,–,–,–,–,0.5,–,–,4.92,–,–
CCCCCCCCCCCCNC(=O)[C@H](Cc1ccccc1)NC(=O)[C@H](CCCCNC(=O)[C@@H](N)CCCCNC(=O)OCc1ccccc1Cl)NC(=O)[C@@H](N)CCCCNC(=O)OCc1ccccc1Cl.Cl.Cl,7,114,114,28,14,7,64,28,7,56,114,4.29,10,"Activity [2]: Toxic; Activity (Candida albicans [16]): inactive; Activity (Candida albicans [17]): Dose-dependent effect; pEC50 (Candida albicans [17]; Candida albicans, ATCC 10231, 0.5 h): 4.89; Activity (Candida albicans [18]): Active; Activity (Candida albicans [5]): Active; inhibition (Candida albicans [19]): Dose-dependent effect; Activity (Candida albicans [20]): Active; Activity (Candida albicans [13]): Active"

# Now from value to compound, other results behind:
MIC (Candida parapsilosis) [µM],MIC [1] [µM],MIC (Pseudomonas aeruginosa) [µM],MIC (Staphylococcus aureus [3]) [µM],MIC [4] [µM],MIC (Pichia kudriavzevii) [µM],MIC (Escherichia coli [9]) [µM],MIC (Staphylococcus aureus [10]) [µM],MIC (Candida albicans [11]) [µM],MIC (Escherichia coli [12]) [µM],MIC (Acinetobacter baumannii) [µM],SMILES,pIC50 [7],"hemolysis at 0.5 h, 100 µM [14] [%]",also measured
8,121,64,8,7,8,8,15,8,30,121,CCCCCCCCCCCCNC(=O)[C@H](Cc1ccccc1)NC(=O)[C@H](CCCCNC(=O)[C@H](CCCCN)NC(=O)OCc1ccccc1)NC(=O)[C@H](CCCCN)NC(=O)OCc1ccccc1.Cl.Cl,4.30,–,Activity [2]: Non-toxic; Activity (Candida albicans [5]): Active; Activity [6]: Toxic; Activity (Candida albicans [8]): Active; Activity (Candida albicans [13]): Active
> 144,> 144,> 144,> 144,144,> 144,> 144,> 144,> 128,> 144,> 144,NCCCC[C@H](NC(=O)OCc1ccccc1)C(=O)NCCCC[C@H](NC(=O)[C@H](CCCCN)NC(=O)OCc1ccccc1)C(=O)N[C@@H](Cc1ccccc1)C(N)=O (Cbz-Lys-Lys([Lys-Cbz])-Phe-NH2),–,–,–
16,128,32,16,8,16,32,16,32,32,> 256,CCCCCCCCNC(=O)[C@H](Cc1ccccc1)NC(=O)[C@H](CCCCNC(=O)[C@H](CCCCN)NC(=O)OCc1ccccc1Cl)NC(=O)[C@H](CCCCN)NC(=O)OCc1ccccc1Cl,–,10,–
33,34,67,17,8,33,16,33,33,33,67,NC(=O)[C@H](Cc1ccccc1)NC(=O)[C@H](CCCCNC(=O)[C@@H](N)CCCCNC(=O)OCc1ccccc1Cl)NC(=O)[C@@H](N)CCCCNC(=O)OCc1ccccc1Cl (H-Lys(ClZ)-Lys([εLys-ClZ])-Phe-NH2),–,–,–
